From ChEMBL document CHEMBL3352791, “Thioaryl naphthylmethanone oxime ether analogs as novel anticancer agents” (J Med Chem, 2014) come the findings set out here.

The EC50 is the concentration needed to bring the measured effect to its halfway point.

Series [1] concerns MCF7. Kind of series: Antitumor activity against human MCF7 cells xenografted in NIH-3 mouse assessed as increase in TUNEL positive cells at 16 mg/kg, po for 25 days relative to control. The series is classed as functional.
Series [2] is described as follows: Antiproliferative activity against human prostate, androgen receptor positive DU145 cells after 24 hrs by MTT assay. The series is classed as functional, cell-based, DU-145. The note with it: du-145. In general terms: Formazan colour is commonly taken as a measure of viable cells.
For series [3], the system named is MDA-MB-231. Put plainly: Cell cycle arrest in human […] cells assessed as accumulation at subG1 phase at 5 uM by propidium iodide staining by FACS analysis (reference value: 0.3%). It is filed as functional. On the technique in general: A flow cytometer gives signals particle by particle.
For series [4], the system named is MCF7. Put plainly: Cell cycle arrest in human […] MCF7 cells assessed as accumulation at S phase at 2.5 uM by propidium iodide staining by FACS analysis (reference value: 24.76%). The series is classed as functional.
The nature of series [5]: Safety index, ratio of IC50 for human MCF10A cells to EC50 for human HCT116 cells. The series is classed as toxicity, cell-based, MCF-10A. The settings on record: MCF10A cells versus HCT116 cells, read-out: Ratio IC50/EC50. A digest of the protocol:
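Safety index is the IC50 in the normal cells divided by the EC50 in the cancer cells. Both values come from MTT assays: cells in DMEM with 10% FBS, serum-starved 4 h, then exposed to compound across a 100nM-50µM dose range with 0.1% DMSO as vehicle control.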

Series [6] relates to MDA-MB-231. Put plainly: Antiproliferative activity against human ER-positive MDA-MB-231 cells after 24 hrs by MTT assay. The series is classed as functional, cell-based. The note with it: mda-mb-231.
The target in series [7] is Plasminogen activator inhibitor 1 (Homo sapiens) (UniProt P05121). Put plainly: Inhibition of EGF-induced […] PAI-1 in human MDA-MB-231 cells at 1 uM by ELISA. It is filed as cell-based. The method, boiled down: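 MDA-MB-231 cells treated at 1µM for 24 h with or without EGF. PAI-1 in conditioned medium measured by ELISA.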
A general note: ELISA stands for enzyme-linked immunosorbent assay.

Series [8] concerns the target ETS domain-containing protein Elk-1 (Homo sapiens) (UniProt P19419). Kind of series: Inhibition of EGF-induced phosphorylated ELK1 in human MDA-MB-231 cells at 1 uM by ELISA. The series is classed as cell-based.
Series [9] addresses Dual 3',5'-cyclic-AMP and -GMP phosphodiesterase 11A (Homo sapiens) (UniProt Q9HCR9). Kind of series: Inhibition of PDE11A1 (unknown origin) activity at 1 to 10 uM. The method, boiled down:
(§1)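 Recombinant PDE isoform activity was read by fluorescence polarization. A binding reagent complexes with the nucleotide monophosphate that the phosphodiesterase generates from cAMP/cGMP, and this raises the polarization of the labelled substrate. Reference standards were PDE1A3 10µM IBMX, PDE2A3 1nM BAY 60-7550, PDE3CAT 1µM cilostazol, PDE4CAT rolipram, PDE5CAT 0.1µM sildenafil, PDE7A […], PDE8A1 10µM BRL-50481, PDE9A1 1µM SB 36216 and PDE11A1 dipyridamole.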

For series [10], the target named is Phosphodiesterase 4 (Homo sapiens) (UniProt P27815+Q08499+Q07343+Q08493). Kind of series: Inhibition of PDE4 CAT (unknown origin) activity at 1 to 10 uM. The series is classed as protein assay. A digest of the protocol:
as §1

Series [11] addresses T1, Signal transducer and activator of transcription 1-alpha/beta (Homo sapiens) (UniProt P42224).
T1 sequence (whole entry): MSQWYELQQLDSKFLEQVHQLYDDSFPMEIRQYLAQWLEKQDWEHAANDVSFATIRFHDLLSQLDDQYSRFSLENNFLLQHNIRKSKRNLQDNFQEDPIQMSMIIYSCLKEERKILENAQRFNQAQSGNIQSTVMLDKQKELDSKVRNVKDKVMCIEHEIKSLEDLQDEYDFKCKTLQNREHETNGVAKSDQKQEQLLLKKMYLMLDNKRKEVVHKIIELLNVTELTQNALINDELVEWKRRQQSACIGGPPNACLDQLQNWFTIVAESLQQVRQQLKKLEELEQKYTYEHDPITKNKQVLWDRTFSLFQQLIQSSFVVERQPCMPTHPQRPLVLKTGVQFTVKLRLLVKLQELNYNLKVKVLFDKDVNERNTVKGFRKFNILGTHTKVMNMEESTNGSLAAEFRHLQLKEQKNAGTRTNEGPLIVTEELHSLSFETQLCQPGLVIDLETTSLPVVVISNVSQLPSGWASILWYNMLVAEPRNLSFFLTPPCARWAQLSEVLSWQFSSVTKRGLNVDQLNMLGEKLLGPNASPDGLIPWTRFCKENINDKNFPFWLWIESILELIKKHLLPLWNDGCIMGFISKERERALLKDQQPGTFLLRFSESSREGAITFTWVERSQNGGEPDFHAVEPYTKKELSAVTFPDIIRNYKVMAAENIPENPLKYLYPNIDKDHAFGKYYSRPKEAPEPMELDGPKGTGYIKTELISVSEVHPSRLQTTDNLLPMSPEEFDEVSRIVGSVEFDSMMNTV
Put plainly: Inhibition of EGF-induced STAT1 phosphorylation in human MDA-MB-231 cells at 1 uM by ELISA. It is filed as cell-based.

In series [12] the target is Dual specificity calcium/calmodulin-dependent 3',5'-cyclic nucleotide phosphodiesterase 1A (Homo sapiens) (UniProt P54750). Kind of series: Inhibition of PDE1A3 (unknown origin) activity at 1 to 10 uM. The method, boiled down:
as §1

Series [13] deals with Mast/stem cell growth factor receptor Kit (Homo sapiens), P10721 [D816H]. Put plainly: Inhibition of cKit D816H mutant (unknown origin) at 10 uM. The method, boiled down: (§2)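 Cell-free kinase profiling was run as a standard 33P-ATP-based in vitro kinase assay.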
Series [14] concerns MDA-MB-231. Put plainly: Inhibition of MMP9 expression in human MDA-MB-231 cells at 1 uM after 24 hrs by qPCR analysis. It is filed as functional, cell-based. A digest of the protocol:
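MDA-MB-231 cells treated at 1µM. Transcript levels measured by qPCR with GAPDH as internal control.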

The target in series [15] is ETS domain-containing protein Elk-1 (Homo sapiens) (UniProt P19419). Kind of series: Inhibition of basal level ELK1 phosphorylation in human MDA-MB-231 cells at 1 uM by ELISA. It is filed as cell-based.
The target of series [16] is Signal transducer and activator of transcription 3 (Homo sapiens) (UniProt P40763). Kind of series: Inhibition of basal level STAT3 phosphorylation in human MDA-MB-231 cells at 1 uM by ELISA. It is filed as cell-based.
The subject of series [17] is MDA-MB-231. Put plainly: Induction of apoptosis in human […] cells assessed as caspase 8 activation at 2.5 to 7.5 uM by Caspase-Glo assay. It is filed as functional, cell-based. A digest of the protocol:
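Caspase-8, -9 and -3 activities measured with Caspase-Glo 8, 9 and 3 kits; mean ± SEM from three independent experiments.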

In series [18] the target is RAC-alpha serine/threonine-protein kinase (Homo sapiens) (UniProt P31749). Put plainly: Inhibition of basal level AKT phosphorylation in human MDA-MB-231 cells at 1 uM by ELISA. It is filed as cell-based.
Series [19] concerns MDA-MB-231. Put plainly: Inhibition of VEGF expression in human MDA-MB-231 cells at 5 uM by ELISA. It is filed as functional, cell-based.
Series [20] has as its target Ribosomal protein S6 kinase beta-1 (Homo sapiens) (UniProt P23443). Put plainly: Inhibition of p70S6K (unknown origin) at 10 uM. The method, boiled down: as §2
Series [21] deals with MDA-MB-231. Kind of series: Inhibition of secreted PAI-1 protein expression in human MDA-MB-231 cells at 1 uM after 24 hrs by ELISA. The series is classed as functional, cell-based. The method, boiled down: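 MDA-MB-231 cells were treated at 1µM for 24 h, with or without EGF. PAI-1 protein concentration in the collected conditioned medium was then measured by ELISA.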

Each structure is given as a SMILES string. Calls of active or inactive are those of the source. No cut-off for these calls is given here.

Chain of ETS domain-containing protein Elk-1 (Homo sapiens) (P19419 whole entry, the tested form may be a part): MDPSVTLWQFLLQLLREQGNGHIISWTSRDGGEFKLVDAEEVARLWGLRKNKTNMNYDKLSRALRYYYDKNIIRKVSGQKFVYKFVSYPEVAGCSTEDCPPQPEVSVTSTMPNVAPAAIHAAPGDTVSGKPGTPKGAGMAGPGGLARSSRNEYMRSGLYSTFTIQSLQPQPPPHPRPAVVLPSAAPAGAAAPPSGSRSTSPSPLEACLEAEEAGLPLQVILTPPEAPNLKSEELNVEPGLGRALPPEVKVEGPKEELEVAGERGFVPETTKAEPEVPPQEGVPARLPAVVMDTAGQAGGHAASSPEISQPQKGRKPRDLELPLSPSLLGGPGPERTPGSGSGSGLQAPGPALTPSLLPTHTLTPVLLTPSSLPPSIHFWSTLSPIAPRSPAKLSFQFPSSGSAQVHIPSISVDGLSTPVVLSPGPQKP
Chain of Mast/stem cell growth factor receptor Kit (Homo sapiens), P10721 [D816H] (P10721 whole entry D816H): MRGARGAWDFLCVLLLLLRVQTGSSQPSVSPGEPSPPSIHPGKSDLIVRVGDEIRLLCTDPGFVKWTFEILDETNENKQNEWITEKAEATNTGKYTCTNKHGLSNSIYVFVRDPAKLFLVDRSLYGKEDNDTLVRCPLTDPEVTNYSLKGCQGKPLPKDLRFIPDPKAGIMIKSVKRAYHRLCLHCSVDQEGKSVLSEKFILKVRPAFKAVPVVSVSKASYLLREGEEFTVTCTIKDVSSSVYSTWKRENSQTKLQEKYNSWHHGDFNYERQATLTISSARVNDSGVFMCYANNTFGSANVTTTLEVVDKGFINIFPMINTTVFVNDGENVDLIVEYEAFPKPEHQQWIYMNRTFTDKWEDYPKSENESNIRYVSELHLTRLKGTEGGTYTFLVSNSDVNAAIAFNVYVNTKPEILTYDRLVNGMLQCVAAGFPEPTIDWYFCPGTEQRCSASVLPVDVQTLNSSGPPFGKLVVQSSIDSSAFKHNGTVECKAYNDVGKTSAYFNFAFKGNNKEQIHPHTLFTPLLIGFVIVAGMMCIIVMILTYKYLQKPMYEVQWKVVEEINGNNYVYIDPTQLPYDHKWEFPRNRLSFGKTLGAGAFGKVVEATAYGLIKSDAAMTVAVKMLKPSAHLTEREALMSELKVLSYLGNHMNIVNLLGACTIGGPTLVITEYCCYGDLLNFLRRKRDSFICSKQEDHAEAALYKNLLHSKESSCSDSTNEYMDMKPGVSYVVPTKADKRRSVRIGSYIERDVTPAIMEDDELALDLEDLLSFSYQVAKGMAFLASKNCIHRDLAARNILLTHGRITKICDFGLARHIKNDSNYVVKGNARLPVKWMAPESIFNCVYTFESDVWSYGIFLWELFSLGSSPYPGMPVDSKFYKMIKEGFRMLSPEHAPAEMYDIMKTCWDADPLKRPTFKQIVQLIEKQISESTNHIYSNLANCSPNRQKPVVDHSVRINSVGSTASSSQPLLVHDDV
Chain of Ribosomal protein S6 kinase beta-1 (Homo sapiens) (P23443 whole entry, looked up): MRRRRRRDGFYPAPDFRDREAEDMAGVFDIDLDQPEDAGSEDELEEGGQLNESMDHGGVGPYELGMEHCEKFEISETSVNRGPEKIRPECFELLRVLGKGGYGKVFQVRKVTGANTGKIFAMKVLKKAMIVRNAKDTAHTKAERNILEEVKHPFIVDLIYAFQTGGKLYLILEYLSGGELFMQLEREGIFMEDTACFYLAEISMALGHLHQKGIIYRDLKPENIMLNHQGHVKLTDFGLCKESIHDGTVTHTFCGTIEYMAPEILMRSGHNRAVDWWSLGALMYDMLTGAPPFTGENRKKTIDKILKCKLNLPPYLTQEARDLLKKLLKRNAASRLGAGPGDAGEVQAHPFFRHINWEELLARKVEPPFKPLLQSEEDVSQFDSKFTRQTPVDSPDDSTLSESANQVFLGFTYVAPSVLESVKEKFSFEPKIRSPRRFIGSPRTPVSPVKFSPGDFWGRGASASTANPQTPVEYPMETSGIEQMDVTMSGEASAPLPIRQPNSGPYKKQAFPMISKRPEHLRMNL
Chain of Plasminogen activator inhibitor 1 (Homo sapiens) (P05121 whole entry): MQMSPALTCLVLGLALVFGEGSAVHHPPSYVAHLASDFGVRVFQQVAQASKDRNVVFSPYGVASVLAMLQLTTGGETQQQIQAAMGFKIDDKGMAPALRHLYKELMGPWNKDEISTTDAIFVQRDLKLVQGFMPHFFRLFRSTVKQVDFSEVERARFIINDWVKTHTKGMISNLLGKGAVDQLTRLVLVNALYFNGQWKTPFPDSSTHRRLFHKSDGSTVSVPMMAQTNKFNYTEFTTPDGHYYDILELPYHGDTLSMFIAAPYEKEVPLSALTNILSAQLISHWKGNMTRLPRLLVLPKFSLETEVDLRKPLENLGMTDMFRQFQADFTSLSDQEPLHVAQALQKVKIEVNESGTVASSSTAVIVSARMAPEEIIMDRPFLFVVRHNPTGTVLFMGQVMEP
Chain of RAC-alpha serine/threonine-protein kinase (Homo sapiens) (P31749 whole entry): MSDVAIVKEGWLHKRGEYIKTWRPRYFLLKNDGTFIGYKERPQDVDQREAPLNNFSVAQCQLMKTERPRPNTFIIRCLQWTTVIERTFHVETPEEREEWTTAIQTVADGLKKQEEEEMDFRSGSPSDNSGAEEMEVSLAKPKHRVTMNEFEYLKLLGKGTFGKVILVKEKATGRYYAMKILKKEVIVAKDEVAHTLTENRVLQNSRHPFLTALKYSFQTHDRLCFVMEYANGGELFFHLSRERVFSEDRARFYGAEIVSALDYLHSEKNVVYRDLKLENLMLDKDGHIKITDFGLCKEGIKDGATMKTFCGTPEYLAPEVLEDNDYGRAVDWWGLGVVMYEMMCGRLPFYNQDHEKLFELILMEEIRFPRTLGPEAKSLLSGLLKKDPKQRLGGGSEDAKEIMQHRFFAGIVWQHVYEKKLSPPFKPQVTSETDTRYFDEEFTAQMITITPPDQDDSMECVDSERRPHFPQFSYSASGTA
Chain of Dual specificity calcium/calmodulin-dependent 3',5'-cyclic nucleotide phosphodiesterase 1A (Homo sapiens) (P54750 whole entry): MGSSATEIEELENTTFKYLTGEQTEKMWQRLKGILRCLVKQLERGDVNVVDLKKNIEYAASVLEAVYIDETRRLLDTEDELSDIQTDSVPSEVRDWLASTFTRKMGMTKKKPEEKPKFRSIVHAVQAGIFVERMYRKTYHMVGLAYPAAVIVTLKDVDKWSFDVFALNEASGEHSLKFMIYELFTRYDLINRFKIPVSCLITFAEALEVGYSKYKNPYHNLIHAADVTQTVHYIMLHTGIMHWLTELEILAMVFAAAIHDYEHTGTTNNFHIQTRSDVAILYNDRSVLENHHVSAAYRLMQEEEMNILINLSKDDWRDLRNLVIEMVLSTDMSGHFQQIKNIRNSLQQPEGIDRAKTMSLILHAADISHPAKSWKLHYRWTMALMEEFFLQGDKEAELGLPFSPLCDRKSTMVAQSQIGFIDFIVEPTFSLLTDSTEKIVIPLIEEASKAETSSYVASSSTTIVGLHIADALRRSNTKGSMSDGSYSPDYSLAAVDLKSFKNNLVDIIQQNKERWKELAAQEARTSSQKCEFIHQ
Chain of Signal transducer and activator of transcription 3 (Homo sapiens) (P40763 whole entry): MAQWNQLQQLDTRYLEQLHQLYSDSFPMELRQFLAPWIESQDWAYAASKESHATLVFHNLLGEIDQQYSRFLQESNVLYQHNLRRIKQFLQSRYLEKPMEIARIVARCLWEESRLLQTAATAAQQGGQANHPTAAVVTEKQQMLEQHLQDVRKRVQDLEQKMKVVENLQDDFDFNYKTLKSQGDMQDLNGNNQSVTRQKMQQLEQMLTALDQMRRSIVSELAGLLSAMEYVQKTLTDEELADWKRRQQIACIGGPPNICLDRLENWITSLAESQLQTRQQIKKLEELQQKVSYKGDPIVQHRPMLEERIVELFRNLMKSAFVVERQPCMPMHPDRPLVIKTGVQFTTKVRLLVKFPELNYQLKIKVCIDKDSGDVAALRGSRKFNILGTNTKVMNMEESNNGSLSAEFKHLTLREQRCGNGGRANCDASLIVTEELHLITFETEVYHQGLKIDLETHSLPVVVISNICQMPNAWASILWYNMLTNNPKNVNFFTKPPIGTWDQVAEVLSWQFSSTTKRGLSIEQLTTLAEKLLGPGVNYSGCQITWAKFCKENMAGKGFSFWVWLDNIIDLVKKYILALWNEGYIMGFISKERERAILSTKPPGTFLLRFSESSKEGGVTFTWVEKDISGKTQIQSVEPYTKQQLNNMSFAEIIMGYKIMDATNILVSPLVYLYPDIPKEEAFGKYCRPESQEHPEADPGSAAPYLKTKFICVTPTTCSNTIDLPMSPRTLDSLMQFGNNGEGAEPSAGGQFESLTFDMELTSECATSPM
Chain of Dual 3',5'-cyclic-AMP and -GMP phosphodiesterase 11A (Homo sapiens) (Q9HCR9 whole entry, looked up, canonical isoform): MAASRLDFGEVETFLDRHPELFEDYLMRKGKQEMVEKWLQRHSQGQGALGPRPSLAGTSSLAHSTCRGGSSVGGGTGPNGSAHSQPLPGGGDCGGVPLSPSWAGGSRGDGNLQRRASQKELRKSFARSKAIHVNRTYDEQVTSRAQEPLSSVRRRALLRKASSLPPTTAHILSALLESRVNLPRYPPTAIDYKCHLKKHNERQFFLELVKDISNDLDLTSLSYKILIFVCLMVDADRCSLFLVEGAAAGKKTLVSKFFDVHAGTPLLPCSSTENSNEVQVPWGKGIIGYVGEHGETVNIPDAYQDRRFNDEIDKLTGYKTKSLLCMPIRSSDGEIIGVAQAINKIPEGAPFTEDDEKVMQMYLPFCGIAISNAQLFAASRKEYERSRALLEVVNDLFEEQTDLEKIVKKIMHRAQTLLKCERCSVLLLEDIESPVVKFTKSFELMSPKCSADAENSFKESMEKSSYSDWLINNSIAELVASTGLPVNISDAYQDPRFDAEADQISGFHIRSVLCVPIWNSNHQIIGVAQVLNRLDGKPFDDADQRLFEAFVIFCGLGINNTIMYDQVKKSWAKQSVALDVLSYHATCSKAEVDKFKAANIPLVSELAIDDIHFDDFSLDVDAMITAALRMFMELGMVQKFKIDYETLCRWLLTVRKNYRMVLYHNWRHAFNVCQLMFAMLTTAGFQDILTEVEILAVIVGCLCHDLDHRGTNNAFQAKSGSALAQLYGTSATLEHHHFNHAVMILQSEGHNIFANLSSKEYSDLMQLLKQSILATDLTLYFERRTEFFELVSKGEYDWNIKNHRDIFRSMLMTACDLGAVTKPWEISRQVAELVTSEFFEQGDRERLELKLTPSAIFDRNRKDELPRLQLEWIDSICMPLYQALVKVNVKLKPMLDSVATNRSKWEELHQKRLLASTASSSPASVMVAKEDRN

For the compound `CCN(CC)CCO/N=C(\c1ccc(SC)cc1)c1cccc2ccccc12.O=C(O)C(=O)O`, the Activity is above 50% in series [1], 0.9% in series [3] and 16.82% in series [4]. The EC50 in series [2] is 9 µM; in [6], 7.2 µM. For the same compound, in series [5], the selectivity ratio was 2.5.

In the case of `CCN(CC)CCO/N=C(\c1ccc(SC)cc1)c1cccc2ccccc12`, the inhibition result in [7], in series [8], in [14], in series [15] and in [21] was “Active” in each case. Also, the inhibition result in [9], in series [10], in series [11], in series [12], in series [13] and in series [16] was “inactive” throughout. In addition, the inhibition result in series [18], in series [19] and in series [20] was “inactive” throughout. In addition, the result in [17] was Active.
